Measured values from different studies.
Each line is one published result; the experiments were not run side by side.
NPY1R: Neuropeptide Y receptor type 1 (NPY1R, Homo sapiens, UniProt P25929)
SRPK3: SRSF protein kinase 3 (SRPK3, Homo sapiens, UniProt Q9UPE1)
AGTR1: Type-1 angiotensin II receptor (AGTR1, Homo sapiens, UniProt P30556)
Transmembrane protease serine 6: Transmembrane protease serine 6 (Homo sapiens, UniProt Q8IU80)

SMILES	target	assay	setting	inhibition
CCN(CC)CCCC[C@H](NC(=O)[C@H](CC(C)C)NC(=O)[C@H](C)NC(=O)[C@H](Cc1ccccc1)NC(=O)c1ccc(C(C)(C)C)cc1)C(=O)N[C@@H](CO)C(=O)OC	NPY1R	ligand displacement, radioligand	10 µM	-20%
C#Cc1n[nH]c2c(-c3cn(C(C)c4ccccn4)c(=O)[nH]c3=O)cc(F)cc12 (stereo not drawn)	Serine/threonine-protein kinase mTOR (MTOR, Homo sapiens, UniProt P42345)	enzyme activity, inhibitor	1 µM	-1.6%
Cn1cc(-c2cccc(N3CCc4c(sc5c4CC(C)(C)C5)C3=O)c2CO)cc(Nc2ccncn2)c1=O	SRPK3	enzyme activity, inhibitor	1 µM	9%
COCc1c(-c2cc3cc(C)cc(OC)c3s2)c2c(N)ncnn2c1CN1CCNC(=O)C1	Serine/threonine-protein kinase Nek5 (NEK5, Homo sapiens, UniProt Q6P3R8)	cell-free assay, competition with immobilised ligand	1 µM	90.1%
C[C@H](C(=O)N[C@H]1COc2ccccc2[C@@H]1S(C)(=O)=O)c1ccc(F)cc1	AGTR1	cell-free assay	10 µM	-6%
Cn1cc(-c2cc(F)cc(N3CCn4c(cc5c4CCCC5)C3=O)c2CO)cc(Nc2ccc(N3CCN(C4COC4)CC3)cn2)c1=O	SRPK3	enzyme activity, inhibitor	0.1 µM	15%
c1ccc(C(NCCNC(c2ccccc2)c2ccccc2)c2ccccc2)cc1	AGTR1	cell-free assay	10 µM	40%
COc1cc(Nc2ncc(F)c(Nc3ccc4c(n3)NC(=O)C(C)(C)O4)n2)cc(OC)c1OC	Serine/threonine-protein kinase TAO1 (TAOK1, Homo sapiens, UniProt Q7L7X3)	binding	10 µM	92%
CN1CCN(CCCOc2ccc3occc(=O)c3c2)CC1	Transmembrane protease serine 6	enzyme activity, inhibitor, fluorescence	10 µM	5%
CCCCCCCCCCCC(=O)OC[C@@H](COP(=O)(O)OCCNC(=O)c1ccc(Cn2c(=O)[nH]c3c(N)nc(OCCOC)nc32)cc1)OC(=O)CCCCCCCCCCC	NPY1R	ligand displacement, radioligand	10 µM	11%
C[C@@H]1CCCN1CCCCOc1ccc2occc(=O)c2c1	Transmembrane protease serine 6	enzyme activity, inhibitor, fluorescence	10 µM	10%
CN(CCN1CCC(OC(=O)Nc2ccccc2-c2ccccc2)CC1)C(=O)c1ccc(CN2CCC(C(N)=O)CC2)cc1	Vasopressin V2 receptor (AVPR2, Homo sapiens, UniProt P30518)	ligand displacement, radioligand	1 µM	-7%
CC(C)N1CCC[C@H]1CNC(=O)c1cn(C2CCCC2)c(=O)c2c1c1ccccc1n2C	NPY1R	ligand displacement, radioligand	10 µM	5%
COCCN(CCOC)C(=O)[C@@]12C[C@@H]1[C@@H](n1cnc3c(NC(C4CC4)C4CC4)nc(Cl)nc31)[C@H](O)[C@@H]2O	Adenosine receptor A3 (ADORA3, Homo sapiens, UniProt P0DMS8)	ligand displacement, radioligand	10 µM	30%
CC(C)C(CC(=O)NO)N=[N+]=[N-] (stereo not drawn)	Endoplasmic reticulum aminopeptidase 2 (ERAP2, Homo sapiens, UniProt Q6P179)	enzyme activity, inhibitor, fluorescence	300 µM	5%
COc1ccc(S(=O)(=O)N2CCCCC2)cc1C	AGTR1	ligand displacement, radioligand	10 µM	< 30%
O=c1ccoc2ccc(OCCCCN3CCCCC3)cc12	Transmembrane protease serine 6	enzyme activity, inhibitor, fluorescence	10 µM	12%
O=C(Nc1cccnn1)N1CCN([C@@H]2CCOc3cc(C(F)(F)F)ccc32)CC1	Beta-secretase 1 (BACE1, Homo sapiens, UniProt P56817)	enzyme activity, inhibitor	20 µM	3%
